Results collected from several papers.
Each line is one published result; the experiments were not run side by side.
Target: Fibroblast growth factor receptor 2 (FGFR2, Homo sapiens, UniProt P21802)

N#Cc1ccc(NC(=O)Nc2ccccc2)cc1
remaining binding (cell-free assay, competition with immobilised ligand; 25 µM): 100%

C1=C/COCc2cc(ccc2OCCN2CCCC2)Nc2nccc(n2)-c2cccc(c2)COC/1
remaining binding (binding; 0.1 µM): 94%

CCCCC(=O)Nc1ccc(-c2ccc3ncn(CCC)c(=O)c3c2)cn1
remaining binding (binding, competition with immobilised ligand; 0.5 µM): 86%

CN1CCN(C(=O)c2ccc(NC(=O)Nc3ccc(N(C)c4ccnc(Nc5ccc(CS(C)(=O)=O)cc5)n4)cc3)cc2)CC1
remaining binding (binding, competition with immobilised ligand; 1 µM): 99%

CO[C@@H]1[C@H](N(C)C(=O)c2ccccc2)C[C@H]2O[C@]1(C)n1c3ccccc3c3c4c(c5c6ccccc6n2c5c31)C(=O)NC4
inhibition (enzyme activity, inhibitor; 1 µM): 42%

COc1ccc2oc(-c3ccc4nc(N)oc4c3)c/c(=N\c3ccccc3NC(=O)CCN)c2c1
remaining binding (binding; 1 µM): 95%

Cc1ccc(NC(=O)c2ccnc(C(F)(F)F)c2)cc1-c1cc(OCCO)nc(N2CCOCC2)c1
remaining binding (binding, competition with immobilised ligand; 1 µM): 91%

C=CC(=O)N1CCC([C@@H]2CCNc3c(C(N)=O)c(-c4ccc(Oc5ccccc5)cc4)nn32)CC1
inhibition (cell-free assay; 1 µM): 14%

CC(C)S(=O)(=O)c1ccc2nccc(Nc3ccc4sc(C5CCCC5)nc4c3)c2c1
activity vs control (enzyme activity, inhibitor; 1 µM): 110%
